In ChEMBL document CHEMBL1764988, “Synthesis of 2-(substituted phenyl)-3,5,5-trimethylmorpholine analogues and their effects on monoamine uptake, nicotinic acetylcholine receptor function, and behavioral effects of nicotine” (J Med Chem, 2011) one finds AD50 and IC50 data, which are given here for four compounds.

Where only a bound is given, the exact number is not on record here.

For experiment [1], the species on record is Mus musculus. The experiment in a line: Effect on body temperature in ICR mouse assessed as inhibition of nicotine-induced hypothermic response. It is filed as functional. In a few lines: (§1)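 Male ICR mice (20–25 g) were used to test blockade of acute nicotine effects (tail-flick, hot-plate, locomotor activity, body temperature). At least four doses of test compound were given, with at least eight mice per dose group. Results were expressed as AD50 (mg/kg) with confidence limits, or as % effect at the highest dose tested.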

For experiment [2], the species on record is Mus musculus. Description: Effect on behavioral activity in ICR mouse assessed as inhibition of nicotine-induced locomotory response. It is filed as functional. The essentials: as §1
Experiment [3] concerns the target Sodium-dependent dopamine transporter (Homo sapiens, UniProt Q01959). Description: Inhibition of human DAT in HEK293 cells assessed as inhibition of [3H]dopamine uptake. It is filed as cell-based. The essentials:
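[3H]DA, [3H]NE or [3H]5HT uptake was measured by the corresponding human transporter stably expressed in HEK-293 cells. Values are mean ± standard error of three independent experiments, each run in triplicate.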

For experiment [4], the species on record is Mus musculus. The experiment in a line: Antinociceptive activity in ICR mouse assessed as inhibition of nicotine-induced response by hotplate test. It is filed as functional. The essentials:
as §1

Experiment [5] has as its target Nicotinic acetylcholine receptor alpha-1/beta-1 (Homo sapiens, UniProt P02708+P11230). The experiment in a line: Antagonist activity at human alpha1beta1 nAChR in HEK293 cells assessed as inhibition of carbamylcholine-induced radiolabeled Rb ion efflux. It is filed as functional, cell-based. The essentials: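 86Rb+ efflux from human nAChR subtypes naturally or heterologously expressed in human cell lines. Cells were stimulated with a subtype-specific EC80–EC90 concentration of the full agonist carbamylcholine, alone or with test ligand (log molar series). Specific efflux was expressed as percent of control. IC50 values are means from three independent experiments; SEM is given as a multiplication/division factor.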

Experiment [6] is filed under the species Mus musculus. Description: Antinociceptive activity in ICR mouse assessed as inhibition of nicotine-induced response by tail flick test. It is filed as functional. The essentials: as §1

Chain of Nicotinic acetylcholine receptor alpha-1/beta-1 (P02708 whole entry): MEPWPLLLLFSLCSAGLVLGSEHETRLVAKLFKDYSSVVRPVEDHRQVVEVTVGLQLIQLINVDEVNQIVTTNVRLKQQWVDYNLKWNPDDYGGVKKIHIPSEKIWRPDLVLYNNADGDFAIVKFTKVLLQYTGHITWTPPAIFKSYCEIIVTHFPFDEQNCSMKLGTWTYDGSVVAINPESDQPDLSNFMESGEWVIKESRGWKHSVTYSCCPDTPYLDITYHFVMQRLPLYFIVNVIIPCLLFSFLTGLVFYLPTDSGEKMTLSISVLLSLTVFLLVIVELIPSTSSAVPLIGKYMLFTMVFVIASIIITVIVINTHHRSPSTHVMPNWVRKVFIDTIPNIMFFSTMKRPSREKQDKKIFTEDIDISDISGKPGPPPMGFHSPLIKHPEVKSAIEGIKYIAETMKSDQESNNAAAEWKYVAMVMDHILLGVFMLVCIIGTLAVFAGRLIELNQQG
Chain of Nicotinic acetylcholine receptor alpha-1/beta-1 (P11230 whole entry): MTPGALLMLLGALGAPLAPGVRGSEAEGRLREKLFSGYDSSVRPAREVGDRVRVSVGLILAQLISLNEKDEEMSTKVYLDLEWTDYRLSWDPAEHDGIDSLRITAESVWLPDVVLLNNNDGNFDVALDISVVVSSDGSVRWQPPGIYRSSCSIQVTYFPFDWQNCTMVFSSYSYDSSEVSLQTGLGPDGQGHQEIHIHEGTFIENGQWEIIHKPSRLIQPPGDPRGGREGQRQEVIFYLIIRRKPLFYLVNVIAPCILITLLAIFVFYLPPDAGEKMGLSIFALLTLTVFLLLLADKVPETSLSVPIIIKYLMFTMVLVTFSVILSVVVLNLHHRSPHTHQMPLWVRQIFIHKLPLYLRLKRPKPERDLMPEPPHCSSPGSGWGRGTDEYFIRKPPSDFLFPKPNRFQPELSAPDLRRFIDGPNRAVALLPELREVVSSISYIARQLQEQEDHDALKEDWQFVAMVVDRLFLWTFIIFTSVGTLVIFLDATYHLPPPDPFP
Chain of Sodium-dependent dopamine transporter (Q01959 whole entry): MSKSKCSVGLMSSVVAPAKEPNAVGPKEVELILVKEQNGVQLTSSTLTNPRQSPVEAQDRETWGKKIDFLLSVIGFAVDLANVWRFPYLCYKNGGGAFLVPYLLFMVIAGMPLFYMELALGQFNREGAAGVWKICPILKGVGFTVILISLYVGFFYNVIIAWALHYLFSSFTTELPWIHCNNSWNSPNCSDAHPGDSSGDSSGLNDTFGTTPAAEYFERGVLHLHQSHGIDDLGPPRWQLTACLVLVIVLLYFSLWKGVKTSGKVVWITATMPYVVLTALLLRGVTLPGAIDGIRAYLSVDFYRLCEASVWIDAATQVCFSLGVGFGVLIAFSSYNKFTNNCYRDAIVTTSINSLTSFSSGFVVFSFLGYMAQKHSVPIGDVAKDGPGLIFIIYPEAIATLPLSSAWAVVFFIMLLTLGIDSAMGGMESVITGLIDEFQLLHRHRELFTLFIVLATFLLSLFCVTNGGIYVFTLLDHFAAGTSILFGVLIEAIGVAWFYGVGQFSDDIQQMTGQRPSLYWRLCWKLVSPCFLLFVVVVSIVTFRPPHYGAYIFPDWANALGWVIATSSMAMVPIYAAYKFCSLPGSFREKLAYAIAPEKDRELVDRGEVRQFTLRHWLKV

As a reminder, the IC50 is the concentration at which inhibition is half-maximal. Regarding `C[C@@H]1NC(C)(C)CO[C@@]1(O)c1cccc(Br)c1`, the AD50 in experiment [1] was over 20 mg/kg; in experiment [2] it was 2.1 mg/kg; in experiment [4] it was over 20 mg/kg; in experiment [6], 0.006 mg/kg. Besides, the half-inhibitory concentration (IC50) stood at 0.044 µM in experiment [3] and 7.3 µM in experiment [5].

For the compound `C[C@@H]1N(C)C(C)(C)CO[C@@]1(O)c1cccc(Cl)c1`, the AD50 in experiment [1] is over 20 mg/kg; in experiment [2] it was 3.8 mg/kg; in experiment [4] it was over 20 mg/kg; in experiment [6], 0.13 mg/kg. The IC50 in experiment [3] came out at 0.23 µM; in experiment [5], 21 µM.

Turning to `C[C@H]1NC(C)(C)CO[C@]1(O)c1cccc(Cl)c1`, the AD50 in experiment [1] is over 20 mg/kg; in experiment [2] it was over 20 mg/kg; in experiment [4], 3.9 mg/kg; in experiment [6], 1.26 mg/kg.

`CCC[C@@H]1NC(C)(C)CO[C@@]1(O)c1cccc(Cl)c1`: the AD50 was over 20 mg/kg in experiment [1], 0.49 mg/kg in experiment [2], over 20 mg/kg in experiment [4] and 0.017 mg/kg in experiment [6].
